Active and inactive are the calls of the source.
How the values were obtained:
Mus musculus [1] = assay: (§1) Compound was tested for the lowest dose which protected half of the mice in pentylenetetrazole seizure test 0.5 hr after ip administration of the compound; format: functional
Method in brief: (§2)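 This was a repeat of the subcutaneous pentylenetetrazol screen in mice (85 mg/kg s.c.). Endpoint was prevention of clonic seizures, four animals per dose at 30, 100, 300 or 600 mg/kg. The value is the lowest dose at which at least half of the four animals were protected.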

Mus musculus [2] = assay: Number of mice exhibiting toxicity out of four (4) mice in repeated subcutaneous pentylenetetrazole seizure test was measured by using rotarod test; format: organism-based; details: in vivo
Method in brief: (§3)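 Neurotoxicity was scored in the rotorod test in mice given doses up to 600 mg/kg. The value is the number of animals out of four showing toxicity. It was recorded for both the initial screen and the repeat pentylenetetrazol screen.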

Mus musculus [3] = species on record: Mus musculus; assay: Number of mice exhibiting toxicity out of four (4) mice was measured by using rotarod test.; format: organism-based; details: in vivo; method in brief: as §3
Mus musculus [4] = assay: Inhibition of maximal electroshock induced seizures in mice 4 hr after administration; Inactive.; format: functional, organism-based
Mus musculus [5] = assay: Compound was tested for maximal electroshock seizure test in mice 0.5 hr after administration; IA is Inactive; format: functional, organism-based
Mus musculus [6] = assay: Inhibition of subcutaneous pentylenetetrazole induced seizures in mice 4 hr following i.p. administration; Inactive.; format: functional, organism-based
Mus musculus [7] = assay: (§4) Compound was tested for subcutaneous pentylenetetrazole seizure test in mice after administration intraperitoneally at 0.5h.; format: functional
Mus musculus [8] = assay: Compound was tested for subcutaneous pentylenetetrazole seizure test in mice after administration intraperitoneally at 0.5 hr; IA is Inactive; format: functional, organism-based
Mus musculus [9] = assay: (§5) Compound was tested for maximal electroshock seizure test in mice 0.5 hr after administration.; format: functional
Mus musculus [10] = assay: Compound was tested for the lowest dose which protected half of the mice in pentylenetetrazole seizure test 4 hr after ip administration of the compound; IA is Inactive; format: functional, organism-based; method in brief: as §2
Mus musculus [11] = assay: (§6) Compound was tested for subcutaneous pentylenetetrazole seizure test in mice after administration intraperitoneally at 4h.; format: functional
Mus musculus [12] = assay: as §4; format: functional; remark: listed apart in the source
Method in brief: (§7)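 Mice, four per dose level, screened at 30, 100, 300 and 600 mg/kg and read at 0.5 h and 4 h after dosing. End point is prevention of minimal threshold (clonic) seizures induced by pentylenetetrazol 85 mg/kg sc. Activity is the lowest dose at which at least one of four animals is protected.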

Mus musculus [13] = assay: as §6; format: functional; method in brief: as §7; remark: listed apart in the source
Mus musculus [14] = assay: as §5; format: functional; remark: listed apart in the source
Method in brief: (§8)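 Mice, four per dose level, screened at 30, 100, 300 and 600 mg/kg and read at 0.5 h and 4 h after dosing. End point is prevention of tonic hindlimb extension after maximal electroshock. Activity is the lowest dose at which at least one of four animals is protected.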

Mus musculus [15] = assay: as §1; format: functional; remark: listed apart in the source
Method in brief: (§9)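 Repeat pentylenetetrazol screen (85 mg/kg sc, clonic seizure end point) in four mice per dose, at 30, 100, 300 and 600 mg/kg, read at 0.5 h and 4 h. The value is the lowest dose at which at least half of the four animals were protected. A few cases were rescreened at 100, 250, 450 and 600 mg/kg or used only three animals.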

Mus musculus [16] = assay: (§10) Compound was tested for the lowest dose which protected half of the mice in pentylenetetrazole seizure test 4 hr after ip administration of the compound; format: functional; method in brief: as §9
Mus musculus [17] = assay: (§11) Compound was tested for maximal electroshock seizure test in mice 4 hr after administration; IA is Inactive; format: functional, organism-based; method in brief: as §8
Mus musculus [18] = assay: Compound was tested for maximal electroshock seizure test in mice 4 hr after administration.; format: functional
Mus musculus [19] = assay: Compound was tested for maximal electroshock seizure test in mice 0.5 hr after administration; IA is Inactivev; format: functional, organism-based
Mus musculus [20] = assay: Compound was tested for subcutaneous pentylenetetrazole seizure test in mice after administration intraperitoneally at 4h.; IA is Inactive; format: functional, organism-based
Mus musculus [21] = assay: as §11; format: functional, organism-based; remark: listed apart in the source
Mus musculus [22] = assay: as §10; format: functional; method in brief: as §2; remark: listed apart in the source
Mus musculus [23] = assay: Compound was tested for the lowest dose which protected half of the mice in pentylenetetrazole seizure test 0.5 hr after ip administration of the compound; IA is Inactive; format: functional, organism-based; method in brief: as §2

## O=C1CC(C[C@@H](O)C2CCCC[C@@H]2O)CC(=O)N1 (stereo not given in full)
Mus musculus [1]
  scMet: 600 mg/kg
Mus musculus [2]
  Toxicity: 0
Mus musculus [3]
  Toxicity: 0
Mus musculus [4]
  MES: inactive
Mus musculus [5]
  MES: inactive
Mus musculus [6]
  scMet: inactive
Mus musculus [7]
  scMet: 100 mg/kg

## C[C@H]1CC(C(=O)CC2CC(=O)NC(=O)C2)C(=O)[C@@H](C)C1 (stereo not given in full)
Mus musculus [4]
  MES: inactive
Mus musculus [5]
  MES: inactive
Mus musculus [6]
  scMet: inactive
Mus musculus [8]
  scMet: inactive

## C[C@@H]1CC(C2CC(CC(=O)NCc3ccccc3)CC(=O)O2)[C@@H](O)[C@@H](C)C1 (stereo not given in full)
Mus musculus [4]
  MES: inactive
Mus musculus [5]
  MES: inactive
Mus musculus [6]
  scMet: inactive
Mus musculus [8]
  scMet: inactive

## C[C@H]1CCC(=O)C(C(=O)CC2CC(=O)NC(=O)C2)C1 (stereo not given in full)
Mus musculus [4]
  MES: inactive
Mus musculus [5]
  MES: inactive
Mus musculus [6]
  scMet: inactive
Mus musculus [8]
  scMet: inactive

## C[C@H]1CC([C@H](O)CC2CC(=O)N(C)C(=O)C2)[C@@H](O)[C@@H](C)C1 (stereo not given in full)
Mus musculus [9]
  MES: 600 mg/kg
Mus musculus [3]
  Toxicity: 0
Mus musculus [4]
  MES: inactive
Mus musculus [6]
  scMet: inactive
Mus musculus [8]
  scMet: inactive

## C[C@H]1CC([C@H](O)CC2CC(=O)N(Cc3ccccc3)C(=O)C2)[C@@H](O)[C@@H](C)C1 (stereo not given in full)
Mus musculus [4]
  MES: inactive
Mus musculus [5]
  MES: inactive
Mus musculus [6]
  scMet: inactive
Mus musculus [8]
  scMet: inactive

## C[C@H]1CC[C@H](O)C([C@H](O)CC2CC(=O)NC(=O)C2)C1 (stereo not given in full)
Mus musculus [1]
  scMet: 30 mg/kg
Mus musculus [2]
  Toxicity: 0
Mus musculus [3]
  Toxicity: 0
Mus musculus [4]
  MES: inactive
Mus musculus [10]
  MES: inactive
Mus musculus [5]
  MES: inactive
Mus musculus [7]
  scMet: 30 mg/kg
Mus musculus [11]
  scMet: 600 mg/kg

## CC1CCCC(C(=O)CC2CC(=O)N(C)C(=O)C2)C1=O (stereo in doubt; 2g)
Mus musculus [9]
  MES: 600 mg/kg
Mus musculus [4]
  MES: inactive

## CC(=O)O[C@H](CC1CC(=O)N(C)C(=O)C1)C1C[C@@H](C)C[C@H](C)C1=O (stereo not given in full)
Mus musculus [4]
  MES: inactive
Mus musculus [5]
  MES: inactive
Mus musculus [6]
  scMet: inactive
Mus musculus [8]
  scMet: inactive

## C[C@@H]1CCC(=O)C(C(=O)CC2CC(=O)NC2=O)C1 (stereo not given in full)
Mus musculus [1]
  scMet: 600 mg/kg
Mus musculus [9]
  MES: 600 mg/kg
Mus musculus [2]
  Toxicity: 1
Mus musculus [3]
  Toxicity: 2
Mus musculus [4]
  MES: inactive
Mus musculus [6]
  scMet: inactive
Mus musculus [7]
  scMet: 600 mg/kg

## C[C@@H]1CC([C@H](O)CC2CC(=O)NC(=O)C2)C(=O)[C@@H](C)C1 (stereo not given in full)
Mus musculus [2]
  Toxicity: 0 animals
Mus musculus [3]
  Toxicity: 1
Mus musculus [12]
  scMet: 100 mg/kg
Mus musculus [13]
  scMet: 300 mg/kg
Mus musculus [14]
  MES: 600 mg/kg
Mus musculus [15]
  scMet: 100 mg/kg
Mus musculus [16]
  scMet: 300 mg/kg
Mus musculus [17]
  MES: inactive

## O=C1CC(CC(=O)C2CCCCC2=O)CC(=O)N1 (stereo not given)
Mus musculus [1]
  scMet: 600 mg/kg
Mus musculus [3]
  Toxicity: 0
Mus musculus [4]
  MES: inactive
Mus musculus [5]
  MES: inactive
Mus musculus [6]
  scMet: inactive
Mus musculus [7]
  scMet: 600 mg/kg

## CN1C(=O)CC(C[C@@H](O)C2CCCC[C@@H]2O)CC1=O (stereo not given in full)
Mus musculus [4]
  MES: inactive
Mus musculus [5]
  MES: inactive
Mus musculus [6]
  scMet: inactive
Mus musculus [8]
  scMet: inactive

## C[C@H]1CCCC(C(=O)CC2CC(=O)NC(=O)C2)C1=O (stereo not given in full)
Mus musculus [1]
  MES: 100 mg/kg
Mus musculus [2]
  Toxicity: 0
Mus musculus [3]
  Toxicity: 0
Mus musculus [4]
  MES: inactive
Mus musculus [5]
  MES: inactive
Mus musculus [6]
  scMet: inactive
Mus musculus [7]
  scMet: 300 mg/kg

## CN1C(=O)CC(CC(=O)C2CCCCC2=O)CC1=O (stereo in doubt; 2e)
Mus musculus [4]
  MES: inactive
Mus musculus [5]
  MES: inactive
Mus musculus [6]
  scMet: inactive
Mus musculus [8]
  scMet: inactive

## C[C@@H]1CC(C(=O)CC2CC(=O)N(C)C(=O)C2)C(=O)[C@@H](C)C1 (stereo not given in full)
Mus musculus [1]
  scMet: 600 mg/kg
Mus musculus [2]
  Toxicity: 1
Mus musculus [3]
  Toxicity: 1
Mus musculus [18]
  MES: 600 mg/kg
Mus musculus [6]
  scMet: inactive
Mus musculus [7]
  scMet: 600 mg/kg
Mus musculus [19]
  MES: inactive

## O=C1CC(CC(=O)C2CCCCC2=O)C(=O)N1 (stereo not given)
Mus musculus [1]
  scMet: 600 mg/kg
Mus musculus [2]
  Toxicity: 0
Mus musculus [3]
  Toxicity: 0
Mus musculus [4]
  MES: inactive
Mus musculus [20]
  scMet: inactive
Mus musculus [5]
  MES: inactive
Mus musculus [7]
  scMet: 600 mg/kg

## C[C@H]1CCCC([C@H](O)CC2CC(=O)N(C)C(=O)C2)[C@H]1O (stereo not given in full)
Mus musculus [9]
  MES: 600 mg/kg
Mus musculus [3]
  Toxicity: 0
Mus musculus [6]
  scMet: inactive
Mus musculus [8]
  scMet: inactive
Mus musculus [21]
  MES: inactive

## C[C@H]1CC([C@H](O)CC2CC(=O)NC(=O)C2)[C@@H](O)[C@@H](C)C1 (stereo not given in full)
Mus musculus [1]
  scMet: 100 mg/kg
Mus musculus [22]
  scMet: 600 mg/kg
Mus musculus [2]
  Toxicity: 0
Mus musculus [3]
  Toxicity: 1
Mus musculus [4]
  MES: inactive
Mus musculus [5]
  MES: inactive
Mus musculus [7]
  scMet: 100 mg/kg
Mus musculus [11]
  scMet: 600 mg/kg

## C[C@H]1CC[C@H](O)C([C@H](O)CC2CC(=O)N(C)C(=O)C2)C1 (stereo not given in full)
Mus musculus [9]
  MES: 600 mg/kg
Mus musculus [3]
  Toxicity: 4
Mus musculus [4]
  MES: inactive
Mus musculus [6]
  scMet: inactive
Mus musculus [8]
  scMet: inactive

## C[C@@H]1CCc2c(c(CC3CC(=O)NC(=O)C3)nn2-c2ccccc2)C1
Mus musculus [3]
  Toxicity: 0
Mus musculus [4]
  MES: inactive
Mus musculus [23]
  MES: inactive
Mus musculus [5]
  MES: inactive
Mus musculus [8]
  scMet: inactive
Mus musculus [11]
  scMet: 30 mg/kg

## C[C@H]1CCC(=O)C(C(=O)CC2CC(=O)N(C)C(=O)C2)C1 (stereo not given in full)
Mus musculus [4]
  MES: inactive
Mus musculus [5]
  MES: inactive
Mus musculus [6]
  scMet: inactive
Mus musculus [8]
  scMet: inactive

Source: ChEMBL document CHEMBL1123210, “Cycloheximide analogues as potential anticonvulsants” (J Med Chem, 1986)
